# TDP2 inh: TDP2 (human) inhibition, absorbance primary screen. recombinant TDP2, T5PNP hydrolysis, p-nitrophenol absorbance 415 nm. inhibition, % at 12.8 µM. actives 0.34% (n = 370,000);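 active means inhibition above the mean of all tested compounds plus 3 SD, set per campaign, cut at about 25% in these data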
#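 System – recombinant human TDP2 · Amount – 120 nM TDP2 per well · Buffer or medium – Mg2+-containing Tris-HCl buffer, pH 7.5 · Reagent – T5PNP substrate, 5 mM · Dosing – 12.8 µM single point, 1% DMSO · Incubation – 2 h at 37 °C · Measured by – epi absorbance · Read-out basis – percent inhibition · Benchmarks – high control without enzyme, low control DMSO plus TDP2 · Repeats – singlicate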
# Rin1-Abl PPI inh: human Rin1-Abl interaction inhibition | P00519+Q13671 | inhibition, % at 7.35 µM | actives 0.4% (n = 360,000) | TR-FRET Rin1/Abl binding, biochemical; in the data active means inhibition above about 5%, passing the limit was not always enough
# MBD2 inh: blocks human MBD2 binding to methylated DNA. inhibition, % at 4.4 µM. Q9UBB5. actives 0.31% (n = 370,000). TR-FRET, MBD2 binding to methylated oligonucleotide. AID 686964; in the data active means inhibition above about 13%
# LEDGF integ inh: blocks HIV-1 LEDGF/p75-dependent DNA integration; inhibition, % at 3.7 µM; AID 743269; TR-FRET IN-LEDGF/p75 DNA integration, Eu/Cy5; actives 0.64% (n = 370,000);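 active means inhibition above the screen-wide mean plus 3 SD, cut at about 13% in these data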;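 further: signal is the Cy5 over europium emission ratio at 671 and 618 nm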
# UHRF1 binding: UHRF1 methyl-DNA binding inhibition | Q96T88 | UHRF1 binding to methylated oligo, TR-FRET | inhibition, % at 4.4 µM | actives 0.75% (n = 370,000) | AID 687016; in the data active means inhibition above about 21%;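 further: UHRF1 SRA domain binding a hemimethylated CpG hairpin DNA probe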
# Target sequence (Q96T88 whole entry, looked up, the tested form may be a part): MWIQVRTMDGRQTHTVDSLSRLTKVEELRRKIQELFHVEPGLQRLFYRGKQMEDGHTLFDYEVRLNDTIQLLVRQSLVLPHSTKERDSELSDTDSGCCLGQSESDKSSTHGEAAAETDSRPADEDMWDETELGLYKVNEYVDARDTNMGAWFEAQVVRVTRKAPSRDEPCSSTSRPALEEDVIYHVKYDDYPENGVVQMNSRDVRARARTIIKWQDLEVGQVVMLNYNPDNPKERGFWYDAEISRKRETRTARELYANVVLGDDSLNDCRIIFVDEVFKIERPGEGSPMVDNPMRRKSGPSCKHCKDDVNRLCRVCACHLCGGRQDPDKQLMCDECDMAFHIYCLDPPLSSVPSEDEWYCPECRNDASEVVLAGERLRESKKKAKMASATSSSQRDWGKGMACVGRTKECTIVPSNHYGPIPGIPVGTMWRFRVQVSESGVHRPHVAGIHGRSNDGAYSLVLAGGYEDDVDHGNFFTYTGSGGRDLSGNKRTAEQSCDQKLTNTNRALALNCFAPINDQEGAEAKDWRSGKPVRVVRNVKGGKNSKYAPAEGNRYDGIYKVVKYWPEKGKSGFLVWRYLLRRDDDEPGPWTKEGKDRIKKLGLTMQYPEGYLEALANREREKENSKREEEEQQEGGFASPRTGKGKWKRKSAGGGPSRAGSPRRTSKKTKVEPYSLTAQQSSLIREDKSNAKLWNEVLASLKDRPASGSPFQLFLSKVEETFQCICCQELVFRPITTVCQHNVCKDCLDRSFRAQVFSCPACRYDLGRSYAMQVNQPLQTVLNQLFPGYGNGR
# Rin1 Abl conf: Rin1-Abl interaction inhibition confirmation | TR-FRET Rin1-Abl binding, purified proteins | shares compounds with Rin1-Abl PPI inh | AID 602124 | inhibition, % at 7.35 µM | actives 49% (n = 1,300)
# GFP quencher: quenches GFP fluorescence, counter-screen for Rin1-Abl inhibitors; inhibitors/quenchers counterscreen; inhibition, % at 6.75 µM; shares compounds with Rin1-Abl PPI inh; actives 8.5% (n = 1,300);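 further: ABL1-eGFP fusion protein alone without its partner RIN1-SBP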
# UHRF1 ctr MBD2: counter-screen for MBD2 inhibitors: human UHRF1 methylated DNA binding inhibitors; shares compounds with MBD2 inh; UHRF1 binding to methylated oligonucleotide, TR-FRET; inhibition, % at 4.4 µM; actives 25% (n = 1,000); AID 720530; in the data active means inhibition above about 21%;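 further: UHRF1 SRA domain binding a labeled hemimethylated CpG hairpin DNA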
# MBD2 confirm: confirmation of human MBD2-DBD methylated oligonucleotide binding inhibitors. shares compounds with MBD2 inh. TR-FRET MBD2-DBD binding to methylated oligonucleotide. inhibition, % at 4.4 µM. actives 26% (n = 1,000). AID 720531; in the data active means inhibition above about 14%
# IN multimer act: HIV-1 integrase multimerization activation, counter-screen; actives 17% (n = 2,000); activation, % at 7.7 µM; TR-FRET HIV-1 integrase multimerization, biochemical; AID 1053131; shares compounds with LEDGF integ inh; in the data active means activation above about 8.9%
# TR-FRET interf: optically interferes with TR-FRET readout in LEDGF counter-screen. shares compounds with LEDGF integ inh. TR-FRET optical interference counterscreen, HIV-1 IN multimerization. inhibition, % at 7.7 µM. 2,000 tested, under 10 active. AID 1053135;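 active means inhibition above the mean over all tested compounds plus 3 SD, which no compound reached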
# IN-LEDGF confirm: LEDGF/p75-dependent HIV-1 integration inhibition, confirmation; actives 36% (n = 2,000); TR-FRET LEDGF/p75-dependent HIV-1 integration, biochemical; inhibition, % at 3.7 µM; shares compounds with LEDGF integ inh; in the data active means inhibition above about 14%
# Hits are given with their value; . = inactive; / = not tested or not shown. The list is not random: actives were taken first. Their share in the collection is about 1.9%. Unless noted, no stated cut-off is given here; in the data, active means inhibition above about 6.5%; inactive means the rest.
SMILES,TDP2 inh,Rin1-Abl PPI inh,MBD2 inh,LEDGF integ inh,UHRF1 binding,UHRF1 ctr MBD2,MBD2 confirm,others
O=C1C=C(O)c2c(O)cc(O)c(O)c2C1=O,.,58,49,60,77,51,26,IN multimer act=103;TR-FRET interf=.;IN-LEDGF confirm=84
COC(=O)C1CN(C2CC2)CCS(=O)(=O)N1Cc1cn(Cc2ccc(F)cc2)nn1 (configuration not stated),.,/,.,.,.,/,/,
CCN(CC)CCNc1nc2cc(OC)c(OC)cc2c2nc(-c3ccccc3)nn12,.,.,31.3,.,38.1,33.5,25.1,
COc1ccc(S(=O)(=O)N2CCN(C(=O)C3COc4ccccc4O3)CC2)cc1 (configuration not stated),.,.,25.7,.,29.3,74.7,70.2,
COc1ccc(CCNC(=O)c2ccc(OC)c(OC)c2)cc1OC,.,.,.,.,.,/,/,
Cn1cccc1CC(=O)N/N=C/C=C/c1ccco1,.,.,23,48,53,26,24,
CCCOc1ccc(/C=c2\sc3nc(-c4ccco4)nn3c2=O)cc1OCC,.,.,31,13,31,.,.,IN multimer act=.;TR-FRET interf=.;IN-LEDGF confirm=.
Cc1ccc(S(=O)(=O)NCCSCc2ccco2)cc1,.,.,.,.,.,/,/,
O=S1(=O)c2ccc(N3CCN(Cc4ccccc4F)CC3)cc2Oc2ccccc2CN1Cc1cn(Cc2cccc(C(F)(F)F)c2)nn1,.,/,.,.,.,/,/,
O=C(NC(=S)Nc1ccc(Br)cn1)c1cccs1,.,.,14,19,37,.,.,IN multimer act=.;TR-FRET interf=.;IN-LEDGF confirm=.
Cc1ccc(NC(=O)C(c2ccc(Cl)cc2Cl)N2CCCC2)cc1 (configuration not stated),.,.,.,.,.,/,/,
Cc1ccc(-c2cc(-c3nnc(SCC(=O)Nc4nccs4)n3N)[nH]n2)cc1,.,/,.,.,.,/,/,
NS(=O)(=O)c1ccc(NC(=O)c2ccc3nccnc3c2)cc1,.,.,.,.,.,/,/,
CCCc1c(C)[nH]c2ccc(C(=O)O)cc2c1=S,.,.,25,.,77,38,23,
CC(/C=C/c1ccco1)=N\NC(=O)c1cccnc1,.,.,.,.,.,/,/,
O=C(NC1CC1)C1CCN(S(=O)(=O)c2ccc(Cl)c([N+](=O)[O-])c2)CC1,.,.,34.5,.,.,.,.,
CC(=O)OCCCNc1cc(SCc2ccco2)c2nonc2c1[N+](=O)[O-],.,.,14,66,59,.,.,IN multimer act=.;TR-FRET interf=.;IN-LEDGF confirm=24
COc1ccccc1CNS(=O)(=O)c1ccc2c(c1)NC(=O)C(C)S2 (configuration not stated),.,.,.,.,.,/,/,
COc1ccc(OCc2nn3c(-c4ccccc4)nnc3s2)cc1,.,/,.,.,.,/,/,
CCN(CC)Cc1cc(O)c(CN(CC)CC)cc1O,.,11.0,16.6,64.0,52.1,.,.,Rin1 Abl conf=.;GFP quencher=.;IN multimer act=.;TR-FRET interf=.;IN-LEDGF confirm=57.0
Cc1ccccc1NC(=O)[C@H]1CC(=O)O[C@@H]1c1ccccc1,.,/,.,.,.,/,/,
O=C(CCCCN1CCCCC1)c1ccccc1,.,.,.,.,.,/,/,
CCOC(=O)C1=C(C)N(C)C(=O)NC1c1cc2c(cc1[N+](=O)[O-])OCO2 (configuration not stated),.,8.7,.,13.8,.,/,/,Rin1 Abl conf=7.4;GFP quencher=.;IN multimer act=10.4;TR-FRET interf=.;IN-LEDGF confirm=.
CCOc1ccc(/C=C2\NCCc3cc(OCC)c(OCC)cc32)cc1OCC,.,/,.,.,.,/,/,
COc1ccc(-n2c(SCC(=O)Nc3ccc(Oc4ccccc4)cc3)nnc2-c2ccco2)cc1,.,/,.,.,.,/,/,
SMILES,TDP2 inh,Rin1-Abl PPI inh,MBD2 inh,LEDGF integ inh,UHRF1 binding,UHRF1 ctr MBD2,MBD2 confirm,others
CCC(C)NC(=O)c1cc2cc3ccc(OC)cc3nc2s1 (configuration not stated),.,.,.,.,.,/,/,
O=C1C=CC2=C3c4cc(O)c(O)cc4CC3(O)COC2=C1O (configuration not stated),.,67.1,35.2,89.9,55.7,/,/,Rin1 Abl conf=72.7;GFP quencher=45.4;IN multimer act=68.0;TR-FRET interf=.;IN-LEDGF confirm=93.2
O=c1cc(-c2ccccc2)nc(Sc2ccc([N+](=O)[O-])cc2[N+](=O)[O-])[nH]1,.,.,.,.,.,/,/,
CC(C)Oc1ccc(C(CCNCc2ccc(O)cc2)c2ccccc2)cc1 (configuration not stated),.,.,65,.,.,.,.,
COC(C(=O)N1CCC(CCC(=O)Nc2ccccc2)CC1)c1ccccc1 (configuration not stated),.,.,15.2,.,26.6,.,.,
COc1ccc(S(=O)(=O)/N=C2/NC(=O)/C(=C/c3ccco3)S2)cc1,.,.,22,39,76,.,.,IN multimer act=.;TR-FRET interf=.;IN-LEDGF confirm=.
Cc1ccc(C(=O)CC(C(=O)O)n2cncn2)cc1 (configuration not stated),.,.,41,.,.,.,.,
O=S(=O)(Nc1ccc(O)c2ncccc12)c1ccccc1F,.,12.6,.,28.6,.,/,/,Rin1 Abl conf=.;GFP quencher=.;IN multimer act=.;TR-FRET interf=.;IN-LEDGF confirm=43.8
O=C(O)CC(C(=O)O)N1C(=O)/C(=C/C=C/c2ccco2)SC1=S (configuration not stated),.,17.9,108.8,88.8,100.0,92.0,58.6,Rin1 Abl conf=11.4;GFP quencher=13.1;IN multimer act=36.6;TR-FRET interf=.;IN-LEDGF confirm=94.1
COc1cc2sc3cc(NCC[C@@H]4CCCN4C)ccc3c(=O)c2cc1OC,.,.,17.6,.,.,.,22.4,
C[C@@H]1O[C@@H](O[C@@H]2[C@@H](O)[C@H](OCCc3ccc(O)c(O)c3)O[C@H](CO)[C@H]2OC(=O)/C=C/c2ccc(O)c(O)c2)[C@H](O)[C@H](O)[C@H]1O,.,30.5,.,86.5,.,/,/,Rin1 Abl conf=33.6;GFP quencher=.;IN multimer act=36.6;TR-FRET interf=.;IN-LEDGF confirm=88.4
CCOC(=O)[C@]12CCCC=C1N(Cc1ccc(OC)cc1)C(=O)[C@@H]2CC(=O)NCC12CC3CC(CC(C3)C1)C2,.,/,.,.,.,/,/,

# High-throughput results from PubChem.
